Molecules are shown by their SMILES. Active and inactive are the calls of the source. No cut-off for these calls is given here.

Data on 6 compounds can be found in ChEMBL document CHEMBL4433233, “Folic acid conjugates of a bleomycin mimic for selective targeting of folate receptor positive cancer cells” (Bioorg Med Chem Lett, 2019).

Data set [1] in a line: Retention time of the compound by LC-MS analysis. Type of data set: physicochemical.
For data set [2], the system named is IGROV-1. Put plainly: Cytotoxicity against human IGROV1 cells in low folate medium assessed as reduction in metabolic activity at 1 to 150 uM incubated for 24 to 72 hrs by MTS assay. Type of data set: functional, cell-based. The essentials: (§1)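 MTS metabolic-activity assay in low folate RPMI-1640 with 10% dialyzed FCS and 2 nM FA. Compound concentrations ran from 1 to 150 μM, with incubation for 24, 48 and 72 h. IC50 values were derived from the concentration-response data.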
A general note: Tetrazolium assays rely on reduction of a dye to a coloured formazan, in cell work by metabolically active cells.

In data set [3] the test system is KB. Briefly: Induction of ROS generation in human KB cells at 30 uM incubated for 72 hrs by APF probe-based flow cytometer analysis relative to control. The class given is functional. The essentials: (§2)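 Cells were treated with 30 μM compound. Highly reactive oxygen species were detected with the APF probe, and APF mean fluorescence intensity was measured by FACS and normalized to solvent control.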
Background: A flow cytometer gives signals particle by particle.

Data set [4] deals with KB. Briefly: Cytotoxicity against human KB cells in low folate medium assessed as reduction in metabolic activity at 1 to 150 uM incubated for 24 to 72 hrs by MTS assay. Type of data set: functional, cell-based. The essentials:
as §1

The species entered for another data set is Homo sapiens. Briefly: Displacement of folate-FITC from folate receptor in human KB cells at 25 to 1000 pmol incubated for 10 mins by FITC staining-based FACS analysis. Type of data set: cell-based. The essentials:
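Competition binding in 0.5·10^6 KB cells per experiment. Compound at 25, 50, 100, 250, 500 or 1000 pmol was combined with 50 pmol Folate-FITC. Cell-bound fluorescence was read by FACS as MFI on channel PL-1. Mean ± SEM, N ≥ 5.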

Data set [5] relates to IGROV-1. Put plainly: Cytotoxicity against human IGROV1 cells in low folate medium assessed as metabolic activity at 50 uM incubated for 72 hrs by MTS assay relative to control. Type of data set: functional. In outline: (§3)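 MTS metabolic-activity assay under low folate conditions (RPMI-1640, 10% dialyzed FCS, supplemented with 2 nM FA). Compounds were added as free ligand at 30 or 50 μM for 24, 48 and 72 h. Activity is expressed relative to DMSO control. Each treatment was run in triplicate and each experiment three times; mean ± SEM.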

Data set [6] deals with KB. Put plainly: Cytotoxicity against human KB cells in high folate medium assessed as reduction in metabolic activity at 30 uM incubated for 24 to 72 hrs by MTS assay. Type of data set: functional, cell-based. In outline:
(§4)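 MTS assay in standard high folate medium (RPMI-1640 containing 2.3 μM FA, 10% FCS). Cells were treated with 30 or 50 μM compound for 24, 48 and 72 h. Metabolic activity was compared with solvent control.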

Data set [7] has as its system MCF7. Briefly: Cytotoxicity against human MCF7 cells in high folate medium assessed as reduction in metabolic activity at 50 uM incubated for 24 to 72 hrs by MTS assay. Type of data set: ADME, cell-based. Conditions: mcf7, 50 µM. The essentials:
as §4

Data set [8] in a line: Binding affinity to iron assessed as formation of iron complex in the presence of Fe(ClO4)2 and GSH after 5 mins by LC-MS analysis. The essentials: (§5)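 Conjugate kept in tris-HCl buffer pH 8.5 with two equivalents of Fe(ClO4)2 and 5 mM glutathione. LC-MS was used to follow in situ iron-complex formation and disulphide cleavage products at 5 min, 20 min and for a further 3 h.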

Data set [9] concerns IGROV-1. Briefly: Cytotoxicity against human IGROV1 cells in low folate medium assessed as metabolic activity at 30 uM incubated for 72 hrs by MTS assay relative to control. Type of data set: functional. In outline:
as §3

The test system of data set [10] is KB. Briefly: Cytotoxicity against human KB cells in low folate medium assessed as reduction in metabolic activity at 30 uM measured after 48 hrs by MTS assay. Type of data set: functional, cell-based. The essentials:
(§6)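 MTS assay on KB cells under low folate conditions (RPMI-1640, 10% dialyzed FCS, 2 nM FA). Cells were exposed to 30 or 50 μM compound as free ligand for 24, 48 and 72 h and compared with DMSO control. Treatments in triplicate, experiment repeated three times; mean ± SEM.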

The subject of data set [11] is MCF7. Briefly: Induction of ROS generation in human MCF7 cells at 30 uM incubated for 72 hrs by APF probe-based flow cytometer analysis relative to control. The conditions noted are these: mcf7, 72 h. The class given is cell-based. The essentials:
as §2

In data set [12] the test system is KB. Put plainly: Cytotoxicity against human KB cells in low folate medium assessed as reduction in metabolic activity at 50 uM measured after 48 hrs by MTS assay. Type of data set: functional, cell-based. The essentials: as §6
The test system of data set [13] is KB. Briefly: Cytotoxicity against human KB cells in low folate medium assessed as metabolic activity at 30 uM measured after 72 hrs by MTS assay relative to control. Type of data set: functional. In outline:
as §3

A short description of data set [14]: Stability in pH 8.5 tris-HCl buffer assessed as cleavage of compound in presence of Fe(ClO4)2 and GSH incubated for 3 hrs by LC-MS analysis. Conditions: pH 8.5, 3 h.
In data set [15] the test system is MCF7. Put plainly: (§7) Cytotoxicity against human MCF7 cells in low folate medium assessed as metabolic activity at 50 uM incubated for 72 hrs by MTS assay relative to control. The class given is ADME, cell-based. Conditions: mcf7, 72 h, 50 µM. The essentials: as §3
The test system of a further data set is DNA. Briefly: Induction of Escherichia coli XL1 Blue pUC18 DNA cleavage assessed as turnover frequency in presence of DTT and 1 equivalent of (NH4)2Fe(SO4)2.6H2O at 1 uM by agarose gel electrophoresis method. The class given is nucleic-acid assay. In outline:
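Supercoiled pUC18 plasmid DNA was incubated at 37 °C with 1 μM iron complex in the presence of DTT as reductant. Strand cleavage was followed and turnover frequency determined.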

Data set [16] concerns KB. Put plainly: Cytotoxicity against human KB cells in high folate medium assessed as reduction in metabolic activity at 30 uM incubated for 24 to 72 hrs in the presence of excess folic acid by MTS assay. The class given is functional, cell-based. The essentials: (§8)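 Competition MTS assay in standard RPMI medium (high folate). Cells were co-treated with 30 μM compound plus 150 μM FA, or with 150 μM FA alone, for 24, 48 and 72 h, and metabolic activity was read by MTS.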

Data set [17] concerns MCF7. Put plainly: (§9) Cytotoxicity against human MCF7 cells in low folate medium assessed as metabolic activity at 30 uM incubated for 72 hrs by MTS assay relative to control. Conditions: mcf7, 72 h, 30 µM. The class given is ADME, cell-based. The essentials:
as §3

Data set [18] has as its system IGROV-1. Briefly: Cytotoxicity against human IGROV1 cells in high folate medium assessed as reduction in metabolic activity at 30 uM incubated for 24 to 72 hrs in the presence of excess folic acid by MTS assay. Type of data set: functional, cell-based. The essentials: as §8
Data set [19] deals with MCF7. Briefly: Cytotoxicity against human MCF7 cells in high folate medium assessed as reduction in metabolic activity at 30 uM incubated for 24 to 72 hrs in the presence of excess folic acid by MTS assay. The class given is ADME, cell-based. Conditions: mcf7, 30 µM. The essentials:
as §8

For data set [20], the system named is KB. Briefly: Cytotoxicity against human KB cells in low folate medium assessed as metabolic activity at 50 uM measured after 72 hrs by MTS assay relative to control. The class given is functional. In outline: as §3
A short description of data set [21]: Stability in pH 8.5 tris-HCl buffer assessed as compound cleavage in presence of Fe(ClO4)2 and GSH after 5 mins by LC-MS analysis. Type of data set: physicochemical. The conditions noted are these: pH 8.5, 5 min. The essentials: as §5
Data set [22] can be described thus: Stability in pH 8.5 tris-HCl buffer assessed as cleavage of compound in presence of Fe(ClO4)2 and GSH incubated for 20 mins by LC-MS analysis. Type of data set: physicochemical. Conditions: pH 8.5, 20 min. The essentials:
as §5

Data set [23] in a line: as §7. Type of data set: ADME, cell-based. Conditions: MCF7 cells, read-out: Activity. The essentials: as §3
Data set [24] is described as follows: as §9. Conditions: MCF7 cells, read-out: Activity. Type of data set: ADME, cell-based. The essentials: as §3
Data set [25] concerns MCF7. Briefly: Cytotoxicity against human MCF7 cells in low folate medium assessed as reduction in metabolic activity at 1 to 150 uM incubated for 24 to 72 hrs by MTS assay. The class given is ADME, cell-based. The conditions noted are these: mcf7, 150 µM. In outline: as §1

In data set [1], `Nc1nc(O)c2nc(CNc3ccc(C(=O)N[C@@H](CCC(=O)NCCNC(=O)CCS)C(=O)O)cc3)cnc2n1` yielded a Retention_time of 9.12 min.

As for `Nc1nc(=O)c2nc(CNc3ccc(C(=O)N[C@@H](CCC(=O)O)C(=O)O)cc3)cnc2[nH]1`, the result in the data set on IGROV-1 [2], in the data set with KB [3] and with KB [4] was inactive. For the same compound, the result in the data set filed under Homo sapiens was Active.

`Nc1nc(O)c2nc(CNc3ccc(C(=O)N[C@@H](CCC(=O)NCCNC(=O)CCSSC[C@H](NC(=O)CC[C@H](N)C(=O)O)C(=O)NCC(=O)O)C(=O)O)cc3)cnc2n1` returned a Retention_time in data set [1] of 8.77 min.

Consider `Nc1nc(O)c2nc(CNc3ccc(C(=O)N[C@@H](CCC(=O)NCCNC(=O)CCCCCCC(=O)NCCCNC(=O)c4ccc(CN(Cc5ccccn5)C(c5ccccn5)c5ccccn5)nc4)C(=O)O)cc3)cnc2n1`, for which the Activity is 58.1% with IGROV-1 [5]; “Non-Toxic” in the data set with MCF7 [7]; 82.4% with IGROV-1 [9]; 88.1% in the data set on KB [13]; “Non-Toxic” in the data set on MCF7 [15]; 0.16 s⁻¹ in the data set with DNA. For the same compound, the Activity result was “Non-Toxic” with MCF7 [17], “Non-Toxic” in the data set on MCF7 [19] and 62.4% with KB [20]. Moreover, the result in the data set with KB [6], with KB [10], in the data set with KB [12], with KB [3], in the data set with KB [16] and in the data set on IGROV-1 [18] was inactive. Moreover, the result (in data set [8]; in the data set listed under Homo sapiens) was Active. For the same compound, in the data set on MCF7 [11], the “fold change (FC)” value was 1.6. For the same compound, the Stability entry in data set [14] is given as “Stable”.

`Nc1nc(O)c2nc(CNc3ccc(C(=O)N[C@@H](CCC(=O)NCCNC(=O)CCSSCCC(=O)NCCCNC(=O)c4ccc(CN(Cc5ccccn5)C(c5ccccn5)c5ccccn5)nc4)C(=O)O)cc3)cnc2n1`: the Activity with IGROV-1 [5] is 22%; in the data set on MCF7 [7], “Non-Toxic”; with IGROV-1 [9], 47.2%; in the data set on KB [13], 38.8%; in the data set with DNA, 0.19 s⁻¹; with MCF7 [19], “Non-Toxic”. Besides, the Activity in the data set on KB [20] is on record as 11.2%. The outcome in the data set with KB [6], in the data set with KB [16] and in the data set with IGROV-1 [18] was inactive. Also, the result (in data set [8]; in the data set listed under Homo sapiens) was Active. Also, the Stability result in [21] and in [22] was “Unstable” throughout. Moreover, the entries for the “fold change (FC)” value in the data set on MCF7 [11] and with KB [3] were 1.6 and 3.5, respectively. Also, in data set [23], the viability at 72 h, 50 µM turned out to be 76.4%. Also, the viability at 72 h, 30 µM in data set [24] was determined as 78.9%.

With `Nc1nc2ncc(CNc3ccc(C(=O)N[C@@H](CCC(=O)O)C(=O)O)cc3)nc2c(=O)[nH]1` [FOLIC ACID], the Activity result in the data set with MCF7 [25] was “Non-Toxic”.
